Measured values from PubChem BioAssay AID588627 (Johns Hopkins Ion Channel Center, 2011).
The whole screen tested about 310,000 compounds, of which about 1,400 (0.45%) were called active.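 The calls were made as follows: active = calcium response B-score plate-corrected fluorescence ratio at least 3 library SD, with starting fluorescence B-score inside 5 SD; inactive = the rest.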 Only a selection was taken, and actives are over-represented in it overall.

Target: Mas-related G-protein coupled receptor member X1 (Homo sapiens) (UniProt Q96LB2)
Sequence (Q96LB2 whole entry, looked up): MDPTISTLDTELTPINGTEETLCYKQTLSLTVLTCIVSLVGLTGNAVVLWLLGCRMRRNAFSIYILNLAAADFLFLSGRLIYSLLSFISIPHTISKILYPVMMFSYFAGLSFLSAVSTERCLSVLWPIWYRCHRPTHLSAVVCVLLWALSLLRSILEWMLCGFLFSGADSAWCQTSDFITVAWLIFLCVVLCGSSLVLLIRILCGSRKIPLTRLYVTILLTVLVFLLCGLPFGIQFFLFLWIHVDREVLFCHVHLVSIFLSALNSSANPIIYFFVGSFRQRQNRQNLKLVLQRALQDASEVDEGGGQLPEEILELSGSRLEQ
Experiment: agonists of human MrgX1 receptor, primary screen, HEK293 cells, Fluo-4 calcium flux (AID 588627);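 as to B-score: B-score of the peak-minus-trough calcium fluorescence change over baseline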
Conditions: Fluo-4 calcium fluorescence, agonist mode, at 10 µM; stronger effect = higher value
Summary of the method: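 Material: MrgX1-expressing HEK293 cells; input: 15,000 cells per well; doses: test compound given as first of three sequential additions; schedule: overnight plating before 1 h dye loading; technique: Fluo-4 NW calcium-flux fluorescence, kinetic read; evaluation: baseline-normalised fluorescence change ratio, B-scored; control set: plate-wise positive and negative controls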

| SMILES | B-score |
| --- | --- |
| COc1cc(SC#N)ccc1N=Cc1c(C)[nH]n(-c2ccc(C)cc2)c1=O | inactive |
| COc1cc(CO)ccc1OCC(=O)Nc1cccc2ccccc12 | inactive |
| COc1ccnc(Oc2ccccc2)n1 | inactive |
| C=CCN1CN(S(=O)(=O)c2ccc(OC)cc2)c2nc3ccccc3nc21 | inactive |
| CC(C)(C)N(Cc1ccccc1)C(=O)c1ccncc1 | inactive |
| O=C(CSc1nnc(-c2c[nH]c3ccccc23)n1-c1ccc(F)cc1)NCc1ccco1 | inactive |
| CCCOc1ccc(C2c3c(oc4cc(C)c(C)cc4c3=O)C(=O)N2CCCN2CCOCC2)cc1 (centres undefined) | inactive |
| Cc1ccc(-c2nn(-c3ccccc3)cc2/C=C2\SC(=S)N(CCCCCC(=O)O)C2=O)o1 | inactive |
| COc1cc(/C=C(\C#N)c2nc3ccccc3[nH]2)ccc1O | 58.8 (active) |
| C=CCO/N=C/C1=C(O)C(C(=O)OC)C(C)(C)CC1=O (centres undefined) | inactive |
| CCNC(=O)CCc1nc(-c2ccc(C(C)(C)C)cc2)no1 | inactive |
| CCOc1c(Nc2cccc(Cl)c2)c(=O)c1=O | inactive |
| COC1=C/C(=C/c2c(N)n3nc(CC(=O)N4CCOCC4)sc3nc2=O)C=CC1=O | 34.8 (active) |
| COC(=O)c1ccc(COC(=O)C2CCN(S(=O)(=O)c3c(Cl)cccc3Cl)CC2)o1 | 28.7 (active) |
| Cc1cc(C(=O)CCl)c(C)n1CC1COc2ccccc2O1 (centres undefined) | inactive |
| CNC(=S)N1CCC(NC(=O)C(Cc2ccc(F)cc2)NC(C)=O)CC1 (centres undefined) | inactive |
| Cc1ccnc(SCC(N)=O)n1 | inactive |
| CC(=O)N1c2ccccc2N(Cc2ccc([N+](=O)[O-])cc2)C(=O)C1(C)C | inactive |
| Cc1cc(NC(=O)CSc2nnnn2-c2ccc(F)cc2)no1 | inactive |
| Cc1nc(C)c(-c2csc(NCCc3ccccc3)n2)s1 | 32.5 (active) |
| Cc1ccc(NS(=O)(=O)c2cccs2)cc1S(=O)(=O)N1CCCCCC1 | inactive |
| Fc1ccc2[nH]c3c(N4CCSCC4)ncnc3c2c1 | 29.1 (active) |

| SMILES | B-score |
| --- | --- |
| c1ccc(-n2cccc2)c(N2CCCCC2)c1 | inactive |
| CCOC(=O)c1[nH]c2ccccc2c1N=C(C)N(CC)CC | inactive |
| CCCC[C@@H]1CN=C(N)N1CCCC | inactive |
| CN(C(=O)CN(CCO)CC(=O)N(C)C(C)(C)Cc1ccccc1)C(C)(C)Cc1ccccc1 | 44.7 (active) |
| O=C(CN1CCC(O)(c2ccccc2)CC1)Nc1ccc2c(c1)OCCO2 | inactive |
| COC(=O)Cn1cc(/C=C/[N+](=O)[O-])c2ccccc21 | 31.6 (active) |
| CS(=O)(=O)N(CC(=O)N1CCc2ccccc2C1)c1ccc(Br)cc1 | inactive |
| COc1ccc(C(=O)NC2CCN(C(=S)NCCc3ccccc3)CC2)cc1 | inactive |
| COC(=O)c1ccccc1Oc1c(F)c(F)nc(N2CCOCC2)c1F | inactive |
| CCCc1nc2c(c(=O)c3ccccc3n2C)c(=O)n1-c1cc(C)cc(C)c1 | inactive |
| O=C(NCCC1CCCCN1S(=O)(=O)c1ccc(F)cc1)C(=O)NC1CC1 (centres undefined) | inactive |
| COc1ccc(C(=O)NNC(=S)NC(=O)c2ccccc2)cc1 | 113 (active) |
| COc1ccc(Nc2ncc(C(=O)N3CCN(c4ccccc4OC)CC3)c3ccccc23)cc1 | inactive |
| Cc1cc(OCCOc2cccc3cccnc23)c(C)cc1Cl | inactive |
| Cc1nc2ccccn2c(=O)c1NC(=O)c1cccs1 | inactive |
| CN(C)C(=O)N=NC(=O)N(C)C | inactive |
| CCn1c(SCC(=O)Nc2ccc(C)cc2)nc2nc3c(cc2c1=O)CCCC3 | inactive |
| O=C(CCN1CCN(C/C=C/c2ccccc2)CC1)Nc1ccccc1Cl | inactive |
| COc1ccc(CCNC(=O)C(=O)NCC2OCCN2S(=O)(=O)c2ccc(F)cc2)cc1OC (centres undefined) | inactive |
| O=C(Nc1nnc(-c2ccccc2)o1)c1cc(-c2cccs2)nc2ccccc12 | 26.9 (active) |
| CCNS(=O)(=O)c1ccc(CCC(=O)N2CCN(c3ccc(OC)cc3)CC2)cc1 | inactive |
| CCOC(=O)c1nnn(CC(=O)Nc2cccc(F)c2)c1C(=O)OCC | inactive |
